Results: article PMC3715850 (Nature Communications, 2013)
Where two headings read alike, the source gives them in different places.

Columns and labels:
Format in all cases: binding
E710A = E710A (Escherichia coli, UniProt P00582, C907S/D424A/E710A/K550C/L744C); conditions: for occupancy of the closed conformation: 1 mM dNTP
Method in brief: (§1)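 Doubly labelled Klenow fragment (<100 pM) with DNA, titrated with nucleotide in 40 mM HEPES-NaOH pH 7.3, 10 mM MgCl2, 1 mM DTT, 100 μg ml−1 BSA, 5% glycerol, 1 mM mercaptoethylamine. Read by confocal alternating-laser excitation (532/638 nm) at ~22 °C. Stoichiometry-filtered E* histograms fitted as double Gaussians (σ≤0.07). Low-FRET peak shift and high-FRET fraction globally fitted for K0, K1, K2; Kd1=1/K1, Kd2=1/(K1K2).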

Y766A = Y766A (Escherichia coli, UniProt P00582, C907S/D424A/K550C/L744C/Y766A); conditions: template G (DNA2); listed as G-dCTP
Method in brief: as §1

wt KF [1] = biological target: T1, wt KF (Escherichia coli, UniProt P00582, C907S/D424A/K550C/L744C); conditions: for free energy of closed complex relative to partially closed state, ΔrG(IN/CN) / free energy of partially closed state relative to open binary complex, ΔrG(O/IN): template A; for free energy of partially closed state relative to open binary complex, ΔrG(O/IN): nucleotide concentrations in E. coli (dTTP 120 μM, dGTP 60 μM)
Method in brief: as §1

wt KF [2] = biological target: T1, wt KF; test: Interconversion rates of ternary complexes by PDA and FRET-width analysis; conditions: template A, listed as A-dGTP
wt KF [3] = biological target: T1, wt KF; test: Single-molecule FRET nucleotide titration in the absence of DNA; conditions: no DNA
Method in brief: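 Polymerase without DNA: doubly labelled protein (<100 pM) titrated with nucleotide in HEPES-NaOH pH 7.3 buffer with 10 mM MgCl2, at ~22 °C by confocal alternating-laser excitation smFRET. O and C denote unliganded-protein states. Double-Gaussian fits of stoichiometry-filtered E* histograms; low-FRET peak shift and high-FRET fraction fitted globally for K0, K1, K2, with Kd1=1/K1.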

Y766F = Y766F (Escherichia coli, UniProt P00582, C907S/D424A/K550C/L744C/Y766F); conditions: template A (DNA1); listed as A-dTTP
Method in brief: as §1

[4] = ternary complex, saturating nucleotide, PDA

Nc1ccn([C@H]2C[C@H](O)[C@@H](COP(=O)(O)OP(=O)(O)OP(=O)(O)O)O2)c(=O)n1 [dCTP]
occupancy of the closed conformation (E710A; template G (DNA2)): 61% | K2 (equilibrium IN to closed CN) (E710A; template G (DNA2), listed as G-dCTP): ~ 2 | K2 (equilibrium IN to closed CN) (Y766A): 8.9

Nc1ncnc2c1ncn2[C@H]1C[C@H](O)[C@@H](COP(=O)(O)OP(=O)(O)OP(=O)(O)O)O1 [dATP]
occupancy of the closed conformation (E710A; template T (DNA3)): 58% | K2 (equilibrium IN to closed CN) (E710A; template T (DNA3), listed as T-dATP): ~ 2

Nc1nc2c(ncn2[C@@H]2O[C@H](COP(=O)(O)OP(=O)(O)OP(=O)(O)O)[C@@H](O)[C@H]2O)c(=O)[nH]1 [rGTP]
K2 (equilibrium IN to closed CN) (wt KF [1]; template A (DNA1), listed as A-rGTP): < 0.2

Nc1nc2c(ncn2[C@H]2C[C@H](O)[C@@H](COP(=O)(O)OP(=O)(O)OP(=O)(O)O)O2)c(=O)[nH]1 [dGTP]
rate of the O-to-IN transition (wt KF [2]; at 60 μM dGTP (E. coli concentration), K1·kIN→O·[N]): 390 s⁻¹ | kCN→IN (closed to partially closed) (wt KF [2]; [4]): 45 s⁻¹ | kIN→CN (partially closed to closed) (wt KF [2]; [4]): 3 s⁻¹ | K2 (equilibrium IN to closed CN) (wt KF [3]): < 0.2 | free energy of closed complex relative to partially closed state, ΔrG(IN/CN) (wt KF [1]): +6 kJ mol^−1 | free energy of partially closed state relative to open binary complex, ΔrG(O/IN) (wt KF [1]): -0.17 kcal/mol

Cc1cn([C@H]2C[C@H](O)[C@@H](COP(=O)(O)OP(=O)(O)OP(=O)(O)O)O2)c(=O)[nH]c1=O [dTTP]
K2 (equilibrium IN to closed CN) (Y766F): 9.6 | free energy of closed complex relative to partially closed state, ΔrG(IN/CN) (wt KF [1]): -0.96 kcal/mol | molecules in closed conformation (occupancy) (wt KF [1]; template A (DNA1), 1 mM nucleotide): ~ 85% | K2 (equilibrium IN to closed CN) (wt KF [1]; template A (DNA1), listed as A-dTTP): 6.1 | free energy of partially closed state relative to open binary complex, ΔrG(O/IN) (wt KF [1]): -1.9 kcal/mol
